Here are results for three molecules from ChEMBL document CHEMBL3627626, “6-Substituted Pyrrolo[2,3-d]pyrimidine Thienoyl Regioisomers as Targeted Antifolates for Folate Receptor α and the Proton-Coupled Folate Transporter in Human Tumors” (J Med Chem, 2015).

Calls of active or inactive are those of the source. The rule behind the calls is not given here.

Data set [1] relates to R2. As to the kind of experiment: Cytotoxicity against Chinese hamster R2 cells transfected with empty PCDNA3 assessed as cell growth inhibition after 96 hrs by CellTiter-Blue assay. The data set is classed as cell-based, Cricetulus griseus. A general note: Alamar Blue is a resazurin reagent that responds to reducing activity.
Data set [2] addresses T1, Trifunctional purine biosynthetic protein adenosine-3 (Homo sapiens, UniProt P22102).
T1 sequence (P22102 whole entry): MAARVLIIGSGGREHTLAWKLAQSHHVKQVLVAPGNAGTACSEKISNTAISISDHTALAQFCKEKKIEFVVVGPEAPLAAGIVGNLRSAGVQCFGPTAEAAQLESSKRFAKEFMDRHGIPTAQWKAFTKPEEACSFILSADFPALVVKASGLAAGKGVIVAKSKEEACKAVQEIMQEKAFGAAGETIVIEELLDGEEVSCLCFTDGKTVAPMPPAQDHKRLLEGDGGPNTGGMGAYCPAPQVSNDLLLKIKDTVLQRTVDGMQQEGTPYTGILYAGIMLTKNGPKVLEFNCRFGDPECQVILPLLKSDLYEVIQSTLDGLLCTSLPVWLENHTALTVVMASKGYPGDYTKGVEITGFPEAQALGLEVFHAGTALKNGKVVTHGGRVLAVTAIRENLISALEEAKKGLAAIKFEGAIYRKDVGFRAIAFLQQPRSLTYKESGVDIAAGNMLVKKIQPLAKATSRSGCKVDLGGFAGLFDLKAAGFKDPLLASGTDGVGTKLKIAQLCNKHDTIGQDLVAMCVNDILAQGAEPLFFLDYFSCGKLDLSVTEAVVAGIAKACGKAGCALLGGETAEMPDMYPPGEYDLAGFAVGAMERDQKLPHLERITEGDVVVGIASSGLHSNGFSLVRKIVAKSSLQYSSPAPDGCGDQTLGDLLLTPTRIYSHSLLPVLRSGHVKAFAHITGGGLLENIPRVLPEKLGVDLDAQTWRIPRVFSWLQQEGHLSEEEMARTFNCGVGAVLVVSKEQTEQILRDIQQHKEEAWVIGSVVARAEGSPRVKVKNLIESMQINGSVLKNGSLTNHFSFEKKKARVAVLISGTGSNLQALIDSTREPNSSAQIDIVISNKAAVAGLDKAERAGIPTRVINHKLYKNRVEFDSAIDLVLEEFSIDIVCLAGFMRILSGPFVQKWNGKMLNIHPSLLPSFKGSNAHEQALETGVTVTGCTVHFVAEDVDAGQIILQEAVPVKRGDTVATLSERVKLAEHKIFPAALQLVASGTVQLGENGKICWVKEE
In words: Inhibition of human recombinant His-tagged GARFTase assessed as formation of 5,8-dideazafolate from 10-formyl-5,80-dideazafolic acid measured every 15 secs over 20 mins by spectrophotometric analysis.

Data set [3] concerns the target T2, Trifunctional purine biosynthetic protein adenosine-3 (Homo sapiens) (UniProt P22102).
T2 sequence (whole entry): T1 sequence (P22102 whole entry)
In words: Inhibition of GARFTase in human KB cells expressing FRalpha/PCFT/RFC assessed as cell growth inhibition after 96 hrs by CellTiter-Blue assay in presence of AICA. The data set is classed as cell-based.

The subject of data set [4] is KB. As to the kind of experiment: Antiproliferative activity against human KB cells expressing FRalpha/PCFT/RFC assessed as cell growth inhibition after 96 hrs by CellTiter-Blue assay. The class given is functional, cell-based.
Data set [5] deals with T1, Trifunctional purine biosynthetic protein adenosine-3. In words: Inhibition of GARFTase in human KB cells expressing FRalpha/PCFT/RFC assessed as incorporation of [14C(U)]-glycine into [14C]-formyl GAR preincubated for 1 hr followed by azaserine, L-glutamine, 14C(U)]-glycine addition measured after 16 hrs. The class given is cell-based. In a few lines:
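In situ assay in KB cells. Cells were exposed to a range of drug concentrations with [14C]glycine for 16 h under proliferation-assay conditions, with azaserine present. Radiolabelled metabolites were extracted and separated on anion exchange columns, and [14C]formyl GAR quantified. Mean ±SE of three experiments.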

Data set [6] deals with KB. As to the kind of experiment: Antiproliferative activity against human KB cells expressing FRalpha/PCFT/RFC assessed as cell growth inhibition after 96 hrs by CellTiter-Blue assay in presence of 200 nM folic acid. The class given is functional, cell-based.
The subject of data set [7] is R2. As to the kind of experiment: Cytotoxicity against PCFT-null Chinese hamster R2 cells assessed as cell growth inhibition after 96 hrs by CellTiter-Blue assay. The data set is classed as cell-based, Cricetulus griseus. Particulars: R2, 96 h.
In data set [8] the target is T2, Trifunctional purine biosynthetic protein adenosine-3 (Homo sapiens). As to the kind of experiment: Inhibition of GARFTase in human KB cells expressing FRalpha/PCFT/RFC assessed as cell growth inhibition after 96 hrs by CellTiter-Blue assay in presence of adenosine. The class given is cell-based.
In data set [9] the target is Folate receptor beta (Homo sapiens) (UniProt P14207). In words: Displacement of [3H]-folic acid from human FRbeta expressed in Chinese hamster D4 cells after 15 mins relative to folic acid. The class given is cell-based. The method, boiled down:
(§1)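 Competitive binding to surface folate receptor on RT16 (FRα) or D4 (FRβ) CHO cells. Cells were acid-washed (pH 3.5) to strip bound folate, then incubated in HEPES-buffered saline pH 7.4 with 50 nM [3H]folic acid plus unlabeled ligand (0–1000 nM) for 15 min at 0 °C. Bound label was normalised to protein. Affinity is the inverse molar ratio for 50% displacement, with folic acid set to 1. Mean of 4–10 experiments ±SE.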

The target in data set [10] is T2, Trifunctional purine biosynthetic protein adenosine-3 (Homo sapiens). In words: Inhibition of GARFTase in human KB cells expressing FRalpha/PCFT/RFC assessed as cell growth inhibition after 96 hrs by CellTiter-Blue assay in presence of thymidine. The data set is classed as cell-based.
The target in data set [11] is T3, Proton-coupled folate transporter (Homo sapiens) (UniProt Q96NT5).
T3 sequence (whole entry): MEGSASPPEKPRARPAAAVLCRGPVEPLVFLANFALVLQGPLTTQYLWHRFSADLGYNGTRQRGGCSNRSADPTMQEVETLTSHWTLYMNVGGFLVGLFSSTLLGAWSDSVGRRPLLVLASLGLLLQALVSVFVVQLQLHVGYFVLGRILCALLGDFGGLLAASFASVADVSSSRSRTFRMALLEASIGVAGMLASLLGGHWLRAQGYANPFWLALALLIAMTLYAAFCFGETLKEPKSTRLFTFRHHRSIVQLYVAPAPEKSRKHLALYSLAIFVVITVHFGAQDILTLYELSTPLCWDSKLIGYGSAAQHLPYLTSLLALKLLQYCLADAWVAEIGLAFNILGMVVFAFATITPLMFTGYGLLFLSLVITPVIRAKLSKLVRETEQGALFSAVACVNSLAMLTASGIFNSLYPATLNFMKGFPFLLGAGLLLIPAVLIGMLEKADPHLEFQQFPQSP
As to the kind of experiment: Binding affinity to human PCFT expressed in Chinese hamster R2/PCFT4 cells assessed as cell growth inhibition after 96 hrs by CellTiter-Blue assay in presence of 200 nM folic acid. The class given is cell-based. The method, boiled down: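 Human-PCFT-transfected R2 CHO cells, precultured with G418, were plated at ~2500–5000 cells/well across a range of drug concentrations. Medium was folate-free RPMI 1640 (pH 7.2) with 25 nM LCV and 10% dialyzed FBS. Parallel wells received 200 nM folic acid. Incubated up to 96 h, then read with CellTiter Blue fluorescence (ex 560/em 590 nm).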

The target in data set [12] is Folate receptor alpha (Homo sapiens) (UniProt P15328). As to the kind of experiment: Displacement of [3H]-folic acid from human FRalpha expressed in Chinese hamster RT16 cells after 15 mins relative to folic acid. The data set is classed as cell-based. In a few lines: as §1
Folate receptor alpha (Homo sapiens), sequence (P15328 25-234 limits assumed): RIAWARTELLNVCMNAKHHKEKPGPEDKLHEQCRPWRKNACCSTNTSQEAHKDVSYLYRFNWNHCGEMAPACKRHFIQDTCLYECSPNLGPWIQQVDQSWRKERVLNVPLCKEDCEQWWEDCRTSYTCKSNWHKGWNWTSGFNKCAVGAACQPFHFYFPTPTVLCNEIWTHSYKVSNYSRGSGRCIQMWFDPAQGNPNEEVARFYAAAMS
Substrate in data set [13]: Nc1nc2[nH]c(CCCc3cc(C(=O)N[C@@H](CCC(=O)O)C(=O)O)cs3)cc2c(=O)[nH]1
In words: (§2) Binding affinity to human PCFT expressed in Chinese hamster R2/PCFT4 cells assessed as intracellular drug transport rate at 37 degC at pH 6.8 measured over 2 mins by Lineweaver-Burk plot analysis. The class given is cell-based. The method, boiled down: (§3)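 R2/PCFT4 CHO cells were grown as monolayers, transferred to spinner flasks, and used as suspensions (5–10 × 10⁷ cells). Uptake was quenched with ice-cold DPBS and cells were NaOH-solubilized. Results are pmol/mg protein; Kt and Vmax come from Lineweaver–Burke plots.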

Substrate in data set [14]: Nc1nc2[nH]cc(CCc3ccc(C(=O)N[C@@H](CCC(=O)O)C(=O)O)cc3)c2c(=O)[nH]1
The data set is described as §2. The data set is classed as cell-based. The method, boiled down: as §3

Substrate in data set [15]: Nc1nc2[nH]c(CCCc3cc(C(=O)N[C@@H](CCC(=O)O)C(=O)O)cs3)cc2c(=O)[nH]1
As to the kind of experiment: (§4) Binding affinity to human PCFT expressed in Chinese hamster R2/PCFT4 cells assessed as intracellular drug transport rate at 37 degC at pH 5.5 measured over 2 mins by Lineweaver-Burk plot analysis. The data set is classed as cell-based. In a few lines:
as §3

Substrate in data set [16]: Nc1nc2[nH]cc(CCc3ccc(C(=O)N[C@@H](CCC(=O)O)C(=O)O)cc3)c2c(=O)[nH]1
The data set is described as §4. The class given is cell-based. The method, boiled down: as §3

Folate receptor beta (Homo sapiens), sequence (P14207 17-230 limits assumed): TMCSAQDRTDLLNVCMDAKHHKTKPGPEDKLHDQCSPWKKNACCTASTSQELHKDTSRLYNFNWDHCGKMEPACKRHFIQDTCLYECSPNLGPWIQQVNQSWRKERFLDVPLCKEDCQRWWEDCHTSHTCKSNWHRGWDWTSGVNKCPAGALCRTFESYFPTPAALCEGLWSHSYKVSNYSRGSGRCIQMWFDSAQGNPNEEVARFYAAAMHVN

What is called IC50 is the concentration needed to halve the response being measured. For orientation: Ki means the dissociation constant of the complex between target and ligand, obtained from inhibition or displacement. For `Nc1nc(N)c2c(CCCc3cc(C(=O)N[C@@H](CCC(=O)O)C(=O)O)cs3)coc2n1`, the concentration for half-maximal inhibition (IC50) in the data set on R2 [1] was over 1000 nM; in the data set with KB [4], 70.3 nM; in data set [5] it was 101 nM; in the data set with KB [6] it was over 1000 nM; in the data set with R2 [7], over 1000 nM. Further, the inhibitory constant (Ki) in data set [2] came out at 6500 nM. For the same molecule, the inhibition result in data set [3] and in data set [8] was “inactive” each time.
`Nc1nc2[nH]c(CCCc3csc(C(=O)N[C@@H](CCC(=O)O)C(=O)O)c3)cc2c(=O)[nH]1`: the Activity in data set [9] amounted to 35%; in data set [12], 60%. Further, the IC50 in the data set on R2 [1] is over 1000 nM; in the data set with KB [4] it was 0.17 nM; in data set [5], 2.4 nM; with KB [6], 337 nM; in the data set on R2 [7], 355 nM. The Ki in [2] was 13 nM. In addition, in data set [10], the inhibition entry is “Active”. Further, the inhibition result in [3] and in data set [8] was “inactive” each time. Besides, the outcome in data set [11] was Active.

B1: Proton-coupled folate transporter (Homo sapiens), Q96NT5 (protein)
chain: T3 sequence (whole entry)
Usually Vmax stands for the top rate of the reaction or transport when substrate is in excess. For B1, the maximum rate (Vmax) amounted to 3 pmol/mg/min in data set [13], 9.2 pmol/mg/min in data set [14], 24.6 pmol/mg/min in data set [15] and 13.4 pmol/mg/min in data set [16].
